Active and inactive are the calls of the source. The calls are words filed in the database; no cut-off is given here.
Assays:
Androgen receptor [1] = target: T1, Androgen receptor (Homo sapiens, UniProt P10275); test: (§1) Displacement of SRC2-3 peptide from human AR ligand binding site expressed in Escherichia coli BL21 by AF2 FP assay
T1 sequence (P10275 whole entry): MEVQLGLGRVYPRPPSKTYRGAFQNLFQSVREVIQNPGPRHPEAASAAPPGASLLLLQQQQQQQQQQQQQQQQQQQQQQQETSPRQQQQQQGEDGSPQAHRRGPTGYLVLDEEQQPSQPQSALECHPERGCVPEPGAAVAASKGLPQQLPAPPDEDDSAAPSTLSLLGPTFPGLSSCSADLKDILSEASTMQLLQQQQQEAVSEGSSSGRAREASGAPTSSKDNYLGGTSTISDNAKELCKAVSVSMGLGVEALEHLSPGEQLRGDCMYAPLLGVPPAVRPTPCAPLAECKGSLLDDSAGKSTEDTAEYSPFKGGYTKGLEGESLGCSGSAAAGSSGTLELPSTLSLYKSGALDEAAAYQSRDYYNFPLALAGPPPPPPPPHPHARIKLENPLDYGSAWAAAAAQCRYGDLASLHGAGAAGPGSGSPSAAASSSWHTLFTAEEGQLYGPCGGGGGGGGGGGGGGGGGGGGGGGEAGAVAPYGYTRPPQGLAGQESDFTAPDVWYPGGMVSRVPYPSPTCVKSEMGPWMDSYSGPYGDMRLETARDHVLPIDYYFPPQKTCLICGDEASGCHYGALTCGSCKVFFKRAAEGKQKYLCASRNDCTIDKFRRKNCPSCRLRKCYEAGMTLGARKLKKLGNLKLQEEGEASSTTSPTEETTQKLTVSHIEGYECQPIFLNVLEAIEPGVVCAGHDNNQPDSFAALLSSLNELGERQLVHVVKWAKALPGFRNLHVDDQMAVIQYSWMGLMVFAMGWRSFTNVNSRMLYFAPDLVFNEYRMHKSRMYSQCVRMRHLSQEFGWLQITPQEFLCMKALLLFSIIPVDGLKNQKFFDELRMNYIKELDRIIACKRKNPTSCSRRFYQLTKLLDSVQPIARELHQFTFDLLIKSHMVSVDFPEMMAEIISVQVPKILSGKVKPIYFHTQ
How it was run: (§2)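 Purified AR LBD (2 μM) with FITC-SRC2-3 peptide (5 nM), compound 0–200 μM, in 25 mM HEPES pH 7.5, 50 mM NaCl, 0.01% NP-40, 2 μM DHT; 2 h incubation, FP read at ex 485/em 530 nm. Triplicate, means ± SD; IC50 by nonlinear four-parameter fit, Ki via Kenakin equation.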

Androgen receptor [2] = target: T1, Androgen receptor; test: (§3) Inhibition of human AR AF2 site expressed in human LNCap cells coexpressing eGFP -ARR2PB assessed as inhibition of transcriptional activity; format: cell-based
How it was run: (§4)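 LNCaP cells stably carrying eGFP under androgen-responsive ARR2PB promoter, kept 5 days in phenol-red-free RPMI 1640 with 5% CSS, then plated at 35 000 cells/well with 0.1 nM R1881 plus compound 0–100 μM; after 3 days eGFP fluorescence read (ex 485, em 535 nm).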

LNCaP = test: Cytotoxicity against human LNCAP cells at 50 uM assessed as cell viability after 72 hrs by MTS assay; format: functional
How it was run: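 LN-ARR2PBeGFP LNCaP cells exposed to compound for 72 h, then MTS reagent added and incubated 2 h at 37 °C in 5% CO2; absorbance read-out of proliferation/viability.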

[3] = target: T2, Androgen receptor (Rattus norvegicus) (UniProt P15207); test: Displacement of androgen from His-GST tagged rat AR hormone binding site at 10 uM assessed as decrease in fluorescence polarization
T2 sequence (whole entry): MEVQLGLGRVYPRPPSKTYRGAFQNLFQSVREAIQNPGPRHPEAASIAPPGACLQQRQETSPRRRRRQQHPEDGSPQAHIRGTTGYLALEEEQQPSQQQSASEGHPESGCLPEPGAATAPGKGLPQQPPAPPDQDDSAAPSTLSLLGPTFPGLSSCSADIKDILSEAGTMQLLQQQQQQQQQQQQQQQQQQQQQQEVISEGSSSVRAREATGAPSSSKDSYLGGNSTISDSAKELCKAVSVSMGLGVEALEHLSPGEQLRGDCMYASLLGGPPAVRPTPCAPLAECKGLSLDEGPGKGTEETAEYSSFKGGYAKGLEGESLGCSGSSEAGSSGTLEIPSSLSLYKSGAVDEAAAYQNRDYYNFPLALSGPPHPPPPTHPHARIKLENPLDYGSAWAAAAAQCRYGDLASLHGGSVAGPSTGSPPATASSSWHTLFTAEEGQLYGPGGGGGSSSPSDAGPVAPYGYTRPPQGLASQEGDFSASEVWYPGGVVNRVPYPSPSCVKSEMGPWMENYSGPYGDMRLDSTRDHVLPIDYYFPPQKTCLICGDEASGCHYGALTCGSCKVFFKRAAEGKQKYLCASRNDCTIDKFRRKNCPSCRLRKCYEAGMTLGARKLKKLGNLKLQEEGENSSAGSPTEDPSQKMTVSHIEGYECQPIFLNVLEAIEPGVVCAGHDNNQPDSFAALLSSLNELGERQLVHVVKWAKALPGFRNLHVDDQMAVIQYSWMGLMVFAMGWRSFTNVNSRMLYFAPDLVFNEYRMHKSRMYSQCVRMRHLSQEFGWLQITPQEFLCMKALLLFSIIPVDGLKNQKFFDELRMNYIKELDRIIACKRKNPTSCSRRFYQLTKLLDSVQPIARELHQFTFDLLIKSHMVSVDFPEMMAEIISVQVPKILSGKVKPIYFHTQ
How it was run: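 Hormone-site competition run with Polar Screen Androgen Receptor Competitor Green kit per manufacturer's protocol; compounds tested at 10 μM.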

[4] = target: T3, Androgen receptor (Homo sapiens) (UniProt P10275); test: as §1; how it was run: as §2
T3 sequence (whole entry): T1 sequence (P10275 whole entry)

[5] = target: T3, Androgen receptor (Homo sapiens); test: as §3; format: cell-based; how it was run: as §4

Row | SMILES | IC50 (Androgen receptor [1]) | IC50 (Androgen receptor [2]) | inhibition [3] | inhibition [4] | inhibition [5] | viability at 50 µM (LNCaP)
1 | Oc1ccc(C2Nc3cccc4cccc(c34)N2)cc1 | 30.7 µM | 5.9 µM | inactive |  |  | 106%
2 | CCOc1cc(C2Nc3cccc4cccc(c34)N2)ccc1O | 31.5 µM | 11.1 µM | inactive |  |  | 122%
3 | CC1=NN(c2ccccc2)C(=O)/C1=N\Nc1ccc(C(=O)O)c(O)c1 | 26 µM | 33.4 µM | inactive | Dose-dependent effect | Dose-dependent effect | 50.9%
4 | Oc1ccc(C2Nc3cccc4cccc(c34)N2)cc1O | 30.6 µM | 18.6 µM | inactive | Dose-dependent effect | Dose-dependent effect | 121%

Further lines, with some results ahead:

Row | IC50 (Androgen receptor [1]) | IC50 (Androgen receptor [2]) | inhibition [3] | inhibition [4] | inhibition [5] | SMILES | viability at 50 µM (LNCaP)
5 | 32.9 µM | 4.6 µM | inactive |  |  | COc1cc(C2Nc3cccc4cccc(c34)N2)ccc1O | 129%
6 | 8.2 µM | 34.4 µM | inactive | Dose-dependent effect | Dose-dependent effect | COc1ccc(C2Nc3cccc4cccc(c34)N2)cc1O | 145%
